Data set [1] deals with Escherichia coli. As to the kind of experiment: In vitro for antibacterial activity against Escherichia coli. The data set is classed as functional. In a few lines: (§1)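 MIC by serial 2-fold broth dilution in nutrient broth with an inoculum of 10^6 CFU/mL. Compound range was 0.0005–250 μg/mL. Plates were incubated 18 h at 37 °C. MIC was taken as the lowest concentration preventing visible growth.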

The test system of the next data set is Bacteroides fragilis. Kind of data set: In vitro for antibacterial activity against […]. In kind it is functional. In a few lines: as §1
Data set [2] has as its system Pseudomonas aeruginosa. As to the kind of experiment: In vitro for antibacterial activity against Pseudomonas aeruginosa. The data set is classed as functional. In a few lines:
as §1

In the next data set the test system is Serratia marcescens. As to the kind of experiment: In vitro for antibacterial activity against Serratia marcescens. The data set is classed as functional. In a few lines:
as §1

The next data set relates to Morganella morganii. As to the kind of experiment: In vitro for antibacterial activity against Morganella morganii. The data set is classed as functional. The method in brief:
as §1

Data set [3] has as its system Streptococcus pneumoniae. Kind of data set: Antibacterial activity against Streptococcus pneumoniae. The data set is classed as functional.
A further data set has as its system Enterococcus faecalis. As to the kind of experiment: In vitro for antibacterial activity against Enterococcus faecalis. The data set is classed as functional. In a few lines: as §1
In another data set the test system is Enterobacter cloacae. Kind of data set: In vitro for antibacterial activity against Enterobacter cloacae. In kind it is functional.
In data set [4] the test system is Staphylococcus aureus. Kind of data set: Antibacterial activity against Staphylococcus aureus. In kind it is functional.
Data set [5] can be described thus: Partition coefficient (logD). The note with it: octanol/water.
The test system of another data set is Klebsiella pneumoniae. As to the kind of experiment: In vitro for antibacterial activity against Klebsiella pneumoniae. The data set is classed as functional. The method in brief: as §1
The test system of another data set is Proteus mirabilis. As to the kind of experiment: In vitro for antibacterial activity against Proteus mirabilis. The data set is classed as functional. The method in brief:
as §1

A short description of data set [6]: Solubility was measured at PH - 7.2 buffer.
Data set [7] deals with Escherichia coli. Kind of data set: Compound was tested for […] against Escherichia coli A 15119 after oral administration of drug in mice. In kind it is functional. The note with it: read-out: PD50. The method in brief:
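Mouse protection test against systemic infection. Compound was dissolved in sterile water and given orally to female OF1-strain Swiss mice weighing 18–25 g, with five mice per group.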

Data set [8] concerns Pseudomonas aeruginosa. Kind of data set: animal or person. The conditions noted are these: in Mus musculus, po, read-out: PD50. In kind it is functional.
The test system of data set [9] is Staphylococcus aureus. As to the kind of experiment: animal or person. The conditions noted are these: in Mus musculus, po, read-out: PD50. The data set is classed as functional.
Data set [10] is described as follows: Lethal dose was determined in OF1-strain female Swiss mice after intra venous administration of the drug. The conditions noted are these: mouse, in vivo, iv.
In data set [11] the test system is Streptococcus pneumoniae. Kind of data set: animal or person. The conditions noted are these: in Mus musculus, po, read-out: PD50. The data set is classed as functional.
A short description of data set [12]: Lethal dose was determined in OF1-strain female Swiss mice after oral administration of the drug. The conditions noted are these: mouse, in vivo.

In brackets after ≈: the same amount, converted by molar mass.

In general, MIC refers to the least concentration at which growth counts as inhibited. The term logD denotes lipophilicity at a set pH, counting ionised and neutral species. As to `CC(C)(CF)n1cc(C(=O)O)c(=O)c2cc(F)c(N3CC[C@H](N)C3)nc21`, the MIC was found to be 0.03 µg/mL (≈ 0.0819 µM) against Escherichia coli [1]; 16 µg/mL (≈ 43.7 µM) with Bacteroides fragilis; 1 µg/mL (≈ 2.73 µM) with Pseudomonas aeruginosa [2]; 0.25 µg/mL (≈ 0.682 µM) against Serratia marcescens; 0.06 µg/mL (≈ 0.164 µM) in the data set with Morganella morganii; 0.03 µg/mL (≈ 0.0819 µM) with Streptococcus pneumoniae [3]. Besides, the minimal inhibitory concentration (MIC) came out at 4 µg/mL (≈ 10.9 µM) in the data set with Enterococcus faecalis; 0.13 µg/mL (≈ 0.355 µM) in the data set with Enterobacter cloacae; 0.03 µg/mL (≈ 0.0819 µM) in the data set with Staphylococcus aureus [4]; 0.03 µg/mL (≈ 0.0819 µM) in the data set with Klebsiella pneumoniae; 0.5 µg/mL (≈ 1.36 µM) against Proteus mirabilis. The compound also showed a logD in data set [5] of -0.56.
One may read the solubility as the concentration that dissolves in the medium under given conditions. Regarding `CC(C)(C)n1cc(C(=O)O)c(=O)c2cc(F)c(N3CCNCC3)nc21`, the MIC with Escherichia coli [1] stood at 0.02 µg/mL (≈ 0.0574 µM); against Bacteroides fragilis, 8 µg/mL (≈ 23 µM); in the data set on Pseudomonas aeruginosa [2], 0.5 µg/mL (≈ 1.44 µM); with Serratia marcescens it was 0.06 µg/mL (≈ 0.172 µM); against Morganella morganii, 0.06 µg/mL (≈ 0.172 µM); against Streptococcus pneumoniae [3], 1 µg/mL (≈ 2.87 µM). Besides, the MIC in the data set with Enterococcus faecalis was 1 µg/mL (≈ 2.87 µM); in the data set with Enterobacter cloacae it was 0.06 µg/mL (≈ 0.172 µM); in the data set with Staphylococcus aureus [4], 0.06 µg/mL (≈ 0.172 µM); in the data set with Klebsiella pneumoniae it was 0.03 µg/mL (≈ 0.0861 µM); in the data set with Proteus mirabilis it was 0.13 µg/mL (≈ 0.373 µM). In addition, the concentration in solution in data set [6] (solubility) was 820 µg/mL (≈ 2350 µM). The same compound had a log distribution coefficient (logD) in [5] of -0.33.
As for `N[C@H]1CCN(c2nc3c(cc2F)c(=O)c(C(=O)O)cn3-c2ccc(F)cc2F)C1`, the MIC against Escherichia coli [1] is 0.008 µg/mL (≈ 0.0198 µM); in the data set with Bacteroides fragilis it was 0.5 µg/mL (≈ 1.24 µM); with Pseudomonas aeruginosa [2], 0.25 µg/mL (≈ 0.618 µM); in the data set with Serratia marcescens it was 0.06 µg/mL (≈ 0.148 µM); in the data set on Morganella morganii it was 0.06 µg/mL (≈ 0.148 µM); in the data set with Streptococcus pneumoniae [3], 0.06 µg/mL (≈ 0.148 µM). Besides, the MIC with Enterococcus faecalis came out at 0.13 µg/mL (≈ 0.322 µM); with Enterobacter cloacae, 0.016 µg/mL (≈ 0.0396 µM); in the data set on Staphylococcus aureus [4] it was 0.008 µg/mL (≈ 0.0198 µM); against Klebsiella pneumoniae, 0.008 µg/mL (≈ 0.0198 µM); against Proteus mirabilis, 0.03 µg/mL (≈ 0.0742 µM).
Take `Cc1c(F)c(N2CC3CCC2CN3)nc2c1c(=O)c(C(=O)O)cn2C1CC1` (stereo not drawn): the minimal inhibitory concentration (MIC) in the data set on Escherichia coli [1] was 0.008 µg/mL (≈ 0.0215 µM); against Bacteroides fragilis it was 16 µg/mL (≈ 43 µM); with Pseudomonas aeruginosa [2] it was 0.5 µg/mL (≈ 1.34 µM); in the data set with Serratia marcescens, 0.13 µg/mL (≈ 0.349 µM); with Morganella morganii, 0.06 µg/mL (≈ 0.161 µM); in the data set on Streptococcus pneumoniae [3] it was 0.13 µg/mL (≈ 0.349 µM). Besides, the MIC against Enterococcus faecalis was found to be 0.13 µg/mL (≈ 0.349 µM); against Enterobacter cloacae, 0.06 µg/mL (≈ 0.161 µM); with Staphylococcus aureus [4], 0.03 µg/mL (≈ 0.0806 µM); with Klebsiella pneumoniae, 0.016 µg/mL (≈ 0.043 µM); in the data set on Proteus mirabilis, 0.13 µg/mL (≈ 0.349 µM).
As usually defined, the LD50 is the dose at which mortality reaches 50%. `Cc1c(F)c(N2CC[C@H](N)C2)nc2c1c(=O)c(C(=O)O)cn2-c1ccc(F)cc1`: the ED50 came out at 4.9 mg/kg in the data set on Escherichia coli [7], 2.9 mg/kg in the data set with Pseudomonas aeruginosa [8], 4.2 mg/kg with Staphylococcus aureus [9] and 14.4 mg/kg in the data set on Streptococcus pneumoniae [11]. Besides, the minimal inhibitory concentration (MIC) with Escherichia coli [1] was 0.002 µg/mL (≈ 0.005 µM); in the data set on Pseudomonas aeruginosa [2] it was 0.25 µg/mL (≈ 0.624 µM); against Serratia marcescens, 0.03 µg/mL (≈ 0.0749 µM); in the data set with Morganella morganii, 0.008 µg/mL (≈ 0.02 µM); with Streptococcus pneumoniae [3], 0.03 µg/mL (≈ 0.0749 µM); against Enterococcus faecalis, 0.06 µg/mL (≈ 0.15 µM). Besides, the MIC in the data set on Enterobacter cloacae stood at 0.002 µg/mL (≈ 0.005 µM); with Staphylococcus aureus [4], 0.004 µg/mL (≈ 0.00999 µM); in the data set with Klebsiella pneumoniae, 0.002 µg/mL (≈ 0.005 µM); with Proteus mirabilis, 0.008 µg/mL (≈ 0.02 µM). For the same compound, in data set [6], the solubility is 80 µg/mL (≈ 200 µM). Also, the values for the LD50 in data set [10] and in [12] were 94 mg/kg and 2500 mg/kg, respectively. Moreover, the pH-dependent lipophilicity (logD) in data set [5] was determined as 0.91.
As for `CCc1c(F)c(N2CC[C@H](N)C2)nc2c1c(=O)c(C(=O)O)cn2C1CC1`, the minimal inhibitory concentration (MIC) turned out to be 0.25 µg/mL (≈ 0.694 µM) against Escherichia coli [1]; 1 µg/mL (≈ 2.77 µM) against Bacteroides fragilis; 4 µg/mL (≈ 11.1 µM) against Pseudomonas aeruginosa [2]; 0.5 µg/mL (≈ 1.39 µM) in the data set with Serratia marcescens; 0.5 µg/mL (≈ 1.39 µM) with Morganella morganii; 1 µg/mL (≈ 2.77 µM) in the data set on Streptococcus pneumoniae [3]. The MIC worked out at 16 µg/mL (≈ 44.4 µM) with Enterococcus faecalis; 0.25 µg/mL (≈ 0.694 µM) in the data set with Enterobacter cloacae; 1 µg/mL (≈ 2.77 µM) in the data set on Staphylococcus aureus [4]; 0.25 µg/mL (≈ 0.694 µM) in the data set with Klebsiella pneumoniae; 2 µg/mL (≈ 5.55 µM) against Proteus mirabilis. For the same compound, in [6], the solubility worked out at 70 µg/mL (≈ 194 µM). Moreover, the log distribution coefficient (logD) in data set [5] was found to be 1.37.
`Cc1c(F)c(N2CC[C@H](N)C2)nc2c1c(=O)c(C(=O)O)cn2C(C)(C)CF`: the MIC came to 0.016 µg/mL (≈ 0.0421 µM) against Escherichia coli [1]; 2 µg/mL (≈ 5.26 µM) against Bacteroides fragilis; 2 µg/mL (≈ 5.26 µM) in the data set with Pseudomonas aeruginosa [2]; 0.5 µg/mL (≈ 1.31 µM) in the data set with Serratia marcescens; 0.5 µg/mL (≈ 1.31 µM) against Morganella morganii; 2 µg/mL (≈ 5.26 µM) in the data set with Streptococcus pneumoniae [3]. Moreover, the MIC in the data set with Enterococcus faecalis turned out to be 2 µg/mL (≈ 5.26 µM); in the data set with Enterobacter cloacae, 0.25 µg/mL (≈ 0.657 µM); against Staphylococcus aureus [4], 0.25 µg/mL (≈ 0.657 µM); against Klebsiella pneumoniae, 0.03 µg/mL (≈ 0.0789 µM); with Proteus mirabilis, 0.5 µg/mL (≈ 1.31 µM).
Take `Cc1c(F)c(N2CC3CCC2CN3)nc2c1c(=O)c(C(=O)O)cn2-c1ccc(F)cc1F` (stereo not drawn): the MIC worked out at 0.008 µg/mL (≈ 0.018 µM) in the data set on Escherichia coli [1]; 4 µg/mL (≈ 9 µM) in the data set on Bacteroides fragilis; 0.5 µg/mL (≈ 1.13 µM) in the data set on Pseudomonas aeruginosa [2]; 0.5 µg/mL (≈ 1.13 µM) against Serratia marcescens; 0.13 µg/mL (≈ 0.293 µM) in the data set on Morganella morganii; 0.06 µg/mL (≈ 0.135 µM) against Streptococcus pneumoniae [3]. Also, the minimal inhibitory concentration (MIC) against Enterococcus faecalis stood at 0.25 µg/mL (≈ 0.563 µM); with Enterobacter cloacae, 0.008 µg/mL (≈ 0.018 µM); against Staphylococcus aureus [4], 0.008 µg/mL (≈ 0.018 µM); with Klebsiella pneumoniae, 0.008 µg/mL (≈ 0.018 µM); in the data set on Proteus mirabilis it was 0.13 µg/mL (≈ 0.293 µM). In addition, the ED50 with Pseudomonas aeruginosa [8] is 1.4 mg/kg; with Staphylococcus aureus [9] it was 5.4 mg/kg; in the data set on Streptococcus pneumoniae [11] it was 9.5 mg/kg. Also, the solubility in [6] is 10 µg/mL (≈ 22.5 µM). Besides, the figures for the LD50 in data set [10] and in data set [12] were 24 mg/kg and 2500 mg/kg, respectively. The logD in [5] is 0.4.
As to `CCc1c(F)c(N2CCNCC2)nc2c1c(=O)c(C(=O)O)cn2C1CC1`, the MIC against Escherichia coli [1] stood at 0.5 µg/mL (≈ 1.39 µM); with Bacteroides fragilis it was 1 µg/mL (≈ 2.77 µM); in the data set on Pseudomonas aeruginosa [2], 16 µg/mL (≈ 44.4 µM); in the data set on Serratia marcescens, 1 µg/mL (≈ 2.77 µM); in the data set with Morganella morganii, 4 µg/mL (≈ 11.1 µM); in the data set with Streptococcus pneumoniae [3], 0.25 µg/mL (≈ 0.694 µM). Also, the minimal inhibitory concentration (MIC) stood at 16 µg/mL (≈ 44.4 µM) in the data set with Enterococcus faecalis; 1 µg/mL (≈ 2.77 µM) against Enterobacter cloacae; 0.5 µg/mL (≈ 1.39 µM) in the data set on Staphylococcus aureus [4]; 1 µg/mL (≈ 2.77 µM) with Klebsiella pneumoniae; 8 µg/mL (≈ 22.2 µM) in the data set on Proteus mirabilis.

Values taken from ChEMBL document CHEMBL1126152, “Fluoronaphthyridines as antibacterial agents. 4. Synthesis and structure-activity relationships of 5-substituted-6-fluoro-7-(cycloalkylamino)-1,4-dihydro-4-oxo-1,8- naphthyridine-3-carboxylic acids” (J Med Chem, 1992).
